Reference: ChEMBL document CHEMBL1153830, “Treatment of a clinically relevant plant-pathogenic fungus with an agricultural azole causes cross-resistance to medical azoles and potentiates caspofungin efficacy” (2007)
Converted amounts (≈) assume the structure as drawn. The source made the active and inactive calls. The calls are words filed in the database; no cut-off is given here.

What was measured:
[1] = test system: Colletotrichum graminicola; assay: Fungicidal activity against tebuconazole-adapted wild type Colletotrichum graminicola CgM2 infected in excised human skin assessed as inhibition of invasive colonized hyphal growth at epidermis at ED90 after 4 days by Uvitex-2B staining-based fluorescence microscopy; type: functional, organism-based
Procedure, shortened: (§1)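 Excised human skin from reduction mammoplasty, all pieces from one donor, cut to 20 mm discs. Each disc got 15–20 prick wounds and 100 μl of 10^6 conidia/ml. Discs sat in a Franz diffusion cell at 32°C over isotonic NaCl for up to 4 days. Drug was applied at ED50, ED90 or 2× ED90, three pieces per condition. Biopsies were cryosectioned and Uvitex 2B-stained; hyphal area per section was measured by fluorescence.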

[2] = test system: Colletotrichum graminicola; assay: Fungicidal activity against tebuconazole-adapted wild type Colletotrichum graminicola CgM2 assessed as inhibition of radial growth rate at 23 degC in darkness; type: functional; conditions: for EC50: Colletotrichum graminicola, CgM2, read-out: ED50 (the source's name)
Procedure, shortened: (§2)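 Radial growth on solid complete medium, 23°C, darkness. Colony diameters were read at 3 and 6 days after inoculation and compared with drug-free control plates. Azoles and picoxystrobin were dissolved in 12% (wt/vol) Cremophor EL and tested at 0–2.5 μg/ml. Caspofungin, amphotericin B and nystatin were dissolved in water and tested from 0.00025 μg/ml; caspofungin plates used sucrose (10 mg/ml) in place of glucose.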

[3] = test system: Colletotrichum graminicola; assay: Fungicidal activity against tebuconazole-nonadapted wild type Colletotrichum graminicola CgM2 infected in excised human skin assessed as inhibition of invasive colonized hyphal growth at hypodermis at twofold ED90 after 4 days by Uvitex-2B staining-based fluorescence microscopy; type: functional, organism-based; procedure, shortened: as §1
[4] = test system: Colletotrichum graminicola; assay: Fungicidal activity against tebuconazole-nonadapted wild type Colletotrichum graminicola CgM2 assessed as inhibition of radial growth rate at 23 degC in darkness; type: functional; conditions: for EC50: Colletotrichum graminicola, CgM2, read-out: ED50 (the source's name); procedure, shortened: as §2
[5] = test system: Colletotrichum graminicola; assay: Fungicidal activity against tebuconazole-nonadapted wild type Colletotrichum graminicola CgM2 infected in excised human skin assessed as inhibition of invasive colonized hyphal growth at hypodermis at ED50 after 4 days by Uvitex-2B staining-based fluorescence microscopy; type: functional, organism-based; procedure, shortened: as §1
[6] = test system: Colletotrichum graminicola; assay: Fungicidal activity against tebuconazole-adapted wild type Colletotrichum graminicola CgM2 infected in excised human skin assessed as inhibition of invasive colonized hyphal growth at hypodermis at ED90 after 4 days by Uvitex-2B staining-based fluorescence microscopy; type: functional, organism-based; procedure, shortened: as §1
[7] = test system: Colletotrichum graminicola; assay: Fungicidal activity against tebuconazole-adapted wild type Colletotrichum graminicola CgM2 infected in excised human skin assessed as inhibition of invasive colonized hyphal growth at hypodermis at ED50 after 4 days by Uvitex-2B staining-based fluorescence microscopy; type: functional, organism-based; procedure, shortened: as §1
[8] = test system: Colletotrichum graminicola; assay: Fungicidal activity against tebuconazole-nonadapted wild type Colletotrichum graminicola CgM2 infected in excised human skin assessed as inhibition of invasive colonized hyphal growth at dermis at twofold ED90 after 4 days by Uvitex-2B staining-based fluorescence microscopy; type: functional, organism-based; procedure, shortened: as §1
[9] = test system: Colletotrichum graminicola; assay: Fungicidal activity against tebuconazole-nonadapted wild type Colletotrichum graminicola CgM2 infected in excised human skin assessed as inhibition of invasive colonized hyphal growth at epidermis at twofold ED90 after 4 days by Uvitex-2B staining-based fluorescence microscopy; type: functional, organism-based; procedure, shortened: as §1
[10] = test system: Colletotrichum graminicola; assay: Fungicidal activity against tebuconazole-nonadapted wild type Colletotrichum graminicola CgM2 infected in excised human skin assessed as inhibition of invasive colonized hyphal growth at dermis at ED50 after 4 days by Uvitex-2B staining-based fluorescence microscopy; type: functional, organism-based; procedure, shortened: as §1
[11] = test system: Colletotrichum graminicola; assay: Fungicidal activity against tebuconazole-adapted wild type Colletotrichum graminicola CgM2 infected in excised human skin assessed as inhibition of invasive colonized hyphal growth at dermis at twofold ED90 after 4 days by Uvitex-2B staining-based fluorescence microscopy; type: functional, organism-based; procedure, shortened: as §1
[12] = test system: Colletotrichum graminicola; assay: Fungicidal activity against tebuconazole-nonadapted wild type Colletotrichum graminicola CgM2 infected in excised human skin assessed as inhibition of invasive colonized hyphal growth at hypodermis at ED90 after 4 days by Uvitex-2B staining-based fluorescence microscopy; type: functional, organism-based; procedure, shortened: as §1
[13] = test system: Colletotrichum graminicola; assay: Fungicidal activity against tebuconazole-nonadapted wild type Colletotrichum graminicola CgM2 infected in excised human skin assessed as inhibition of invasive colonized hyphal growth at epidermis at ED90 after 4 days by Uvitex-2B staining-based fluorescence microscopy; type: functional, organism-based; procedure, shortened: as §1
[14] = test system: Colletotrichum graminicola; assay: Fungicidal activity against tebuconazole-adapted wild type Colletotrichum graminicola CgM2 infected in excised human skin assessed as inhibition of invasive colonized hyphal growth at epidermis at ED50 after 4 days by Uvitex-2B staining-based fluorescence microscopy; type: functional, organism-based; procedure, shortened: as §1
[15] = test system: Colletotrichum graminicola; assay: Fungicidal activity against tebuconazole-adapted wild type Colletotrichum graminicola CgM2 infected in excised human skin assessed as inhibition of invasive colonized hyphal growth at dermis at ED90 after 4 days by Uvitex-2B staining-based fluorescence microscopy; type: functional, organism-based; procedure, shortened: as §1
[16] = test system: Colletotrichum graminicola; assay: Fungicidal activity against tebuconazole-adapted wild type Colletotrichum graminicola CgM2 infected in excised human skin assessed as inhibition of invasive colonized hyphal growth at dermis at ED50 after 4 days by Uvitex-2B staining-based fluorescence microscopy; type: functional, organism-based; procedure, shortened: as §1
[17] = test system: Colletotrichum graminicola; assay: Fungicidal activity against tebuconazole-nonadapted wild type Colletotrichum graminicola CgM2 infected in excised human skin assessed as inhibition of invasive colonized hyphal growth at dermis at ED90 after 4 days by Uvitex-2B staining-based fluorescence microscopy; type: functional, organism-based; procedure, shortened: as §1
[18] = test system: Colletotrichum graminicola; assay: Fungicidal activity against tebuconazole-nonadapted wild type Colletotrichum graminicola CgM2 infected in excised human skin assessed as inhibition of invasive colonized hyphal growth at epidermis at ED50 after 4 days by Uvitex-2B staining-based fluorescence microscopy; type: functional, organism-based; procedure, shortened: as §1
[19] = test system: Colletotrichum graminicola; assay: Fungicidal activity against tebuconazole-adapted wild type Colletotrichum graminicola CgM2 infected in excised human skin assessed as inhibition of invasive colonized hyphal growth at hypodermis at twofold ED90 after 4 days by Uvitex-2B staining-based fluorescence microscopy; type: functional, organism-based; procedure, shortened: as §1
[20] = test system: Colletotrichum graminicola; assay: Fungicidal activity against tebuconazole-adapted wild type Colletotrichum graminicola CgM2 infected in excised human skin assessed as inhibition of invasive colonized hyphal growth at epidermis at twofold ED90 after 4 days by Uvitex-2B staining-based fluorescence microscopy; type: functional, organism-based; procedure, shortened: as §1
[21] = test system: Colletotrichum graminicola; assay: Fungicidal activity against compound-adapted wild type Colletotrichum graminicola CgM2 assessed as inhibition of radial growth rate at 30 ppm at 23 degC in darkness after 7 days; type: functional, organism-based
Procedure, shortened: (§3)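 Isolate CgM2: 1 × 10^6 conidia grown in 50 ml liquid complete medium (CM), 7 days in darkness at 23°C. Adapted lines were passed through tebuconazole at 1, 5 and 20 μg/ml, then kept on CM plates containing 5 and 8 μg/ml (4 weeks each) and finally 30 μg/ml. Radial growth on CM plates was compared with that of the nonadapted strain.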

[22] = test system: Colletotrichum graminicola; assay: Fungicidal activity against compound-nonadapted wild type Colletotrichum graminicola CgM2 assessed as inhibition of radial growth rate at 30 ppm at 23 degC in darkness after 7 days; type: functional, organism-based; procedure, shortened: as §3
[23] = test system: Colletotrichum graminicola; assay: Ratio of ED90 for tebuconazole-adapted wild type Colletotrichum graminicola CgM2 to ED90 for tebuconazole-nonadapted wild type Colletotrichum graminicola CgM2; type: functional
Procedure, shortened: (§4)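 Values came from logit transformation and linear regression, with confidence intervals at α = 0.05. Ratios compare tebuconazole-adapted with nonadapted CgM2.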

[24] = test system: Colletotrichum graminicola; assay: Ratio of ED50 for tebuconazole-adapted wild type Colletotrichum graminicola CgM2 to ED50 for tebuconazole-nonadapted wild type Colletotrichum graminicola CgM2; type: functional; procedure, shortened: as §4

| Compound | ED90 [2] | EC50 [2] | ED90 [4] | EC50 [4] | also measured |
| --- | --- | --- | --- | --- | --- |
| c1ccc(-c2ccc(C(c3ccccc3)n3ccnc3)cc2)cc1 (stereo unspecified) [BIFONAZOLE] | 4.892 µg/mL (≈ 15.8 µM) | 0.33 µg/mL (≈ 1.06 µM) | 1.958 µg/mL (≈ 6.31 µM) | 0.148 µg/mL (≈ 0.477 µM) | Activity [1]: inactive; Activity [3]: Active; Activity [5]: Active; Activity [6]: inactive; Activity [7]: inactive; Activity [8]: Active; Activity [9]: Active; Activity [10]: Active; Activity [11]: inactive; Activity [12]: Active; Activity [13]: Active; Activity [14]: inactive; Activity [15]: inactive; Activity [16]: inactive; Activity [17]: Active; Activity [18]: Active; Activity [19]: inactive; Activity [20]: inactive |
| Cc1cc(C2CCCCC2)n(O)c(=O)c1.NCCO [CICLOPIROX OLAMINE] | 54.616 µg/mL | 3.67 µg/mL | 64.842 µg/mL | 9.83 µg/mL | – |
| CC(C)(C)C(O)(CCc1ccc(Cl)cc1)Cn1cncn1 (stereo unspecified) [TEBUCONAZOLE] | 13.534 µg/mL (≈ 44 µM) | 0.423 µg/mL (≈ 1.37 µM) | 0.504 µg/mL (≈ 1.64 µM) | 0.059 µg/mL (≈ 0.192 µM) | Activity [21]: inactive; Activity [22]: Active; fold change (FC) [23]: 27; fold change (FC) [24]: 7 |
| Cc1cccc(N(C)C(=S)Oc2ccc3ccccc3c2)c1 [TOLNAFTATE] | 98.71 µg/mL (≈ 321 µM) | 0.537 µg/mL (≈ 1.75 µM) | 104.107 µg/mL (≈ 339 µM) | 0.582 µg/mL (≈ 1.89 µM) | – |
| CCC(C)n1ncn(-c2ccc(N3CCN(c4ccc(OCC5COC(Cn6cncn6)(c6ccc(Cl)cc6Cl)O5)cc4)CC3)cc2)c1=O (stereo unspecified) [ITRACONAZOLE] | 8.848 µg/mL (≈ 12.5 µM) | 0.014 µg/mL (≈ 0.0198 µM) | 1.351 µg/mL (≈ 1.91 µM) | 0.007 µg/mL (≈ 0.00992 µM) | – |
| CC(=O)N1CCN(c2ccc(OCC3COC(Cn4ccnc4)(c4ccc(Cl)cc4Cl)O3)cc2)CC1 (stereo unspecified) [KETOCONAZOLE] | 12.419 µg/mL (≈ 23.4 µM) | 0.552 µg/mL (≈ 1.04 µM) | 1.492 µg/mL (≈ 2.81 µM) | 0.115 µg/mL (≈ 0.216 µM) | – |
| Clc1ccc(COC(Cn2ccnc2)c2ccc(Cl)cc2Cl)c(Cl)c1 (stereo unspecified) [MICONAZOLE] | 4.386 µg/mL (≈ 10.5 µM) | 0.048 µg/mL (≈ 0.115 µM) | 1.327 µg/mL (≈ 3.19 µM) | 0.028 µg/mL (≈ 0.0673 µM) | – |
| COC1=CC(=O)C[C@@H](C)[C@]12Oc1c(Cl)c(OC)cc(OC)c1C2=O [GRISEOFULVIN] | 5.839 µg/mL (≈ 16.6 µM) | 0.051 µg/mL (≈ 0.145 µM) | 5.503 µg/mL (≈ 15.6 µM) | 0.607 µg/mL (≈ 1.72 µM) | – |
| CCC(C)(C)c1ccc(CC(C)CN2C[C@@H](C)O[C@@H](C)C2)cc1 (stereo partly specified) [AMOROLFINE] | 0.36 µg/mL (≈ 1.13 µM) | 0.023 µg/mL (≈ 0.0724 µM) | 0.347 µg/mL (≈ 1.09 µM) | 0.03 µg/mL (≈ 0.0945 µM) | – |
| C[C@@H](c1ncncc1F)[C@](O)(Cn1cncn1)c1ccc(F)cc1F [VORICONAZOLE] | 1.328 µg/mL (≈ 3.8 µM) | 0.045 µg/mL (≈ 0.129 µM) | 0.228 µg/mL (≈ 0.653 µM) | 0.018 µg/mL (≈ 0.0515 µM) | – |
| Clc1ccccc1C(c1ccccc1)(c1ccccc1)n1ccnc1 [CLOTRIMAZOLE] | 6.485 µg/mL (≈ 18.8 µM) | 0.145 µg/mL (≈ 0.42 µM) | 2.44 µg/mL (≈ 7.08 µM) | 0.128 µg/mL (≈ 0.371 µM) | – |
| NYSTATIN | 0.896 µg/mL | – | 2.41 µg/mL | – | ED50 [2]: 0.023 µg/mL; ED50 [4]: 0.03 µg/mL |
| CO/C=C(/C(=O)OC)c1ccccc1COc1cccc(C(F)(F)F)n1 [PICOXYSTROBIN] | 1.041 µg/mL (≈ 2.83 µM) | 0.026 µg/mL (≈ 0.0708 µM) | 0.148 µg/mL (≈ 0.403 µM) | 0.006 µg/mL (≈ 0.0163 µM) | fold change (FC) [23]: 7; fold change (FC) [24]: 4 |
| C[C@@H]1[C@H](O)[C@@H](C)/C=C/C=C/C=C/C=C/C=C/C=C/C=C/[C@H](O[C@@H]2O[C@H](C)[C@@H](O)[C@H](N)[C@@H]2O)C[C@@H]2O[C@](O)(C[C@@H](O)C[C@@H](O)[C@H](O)CC[C@@H](O)C[C@@H](O)CC(=O)O[C@H]1C)C[C@H](O)[C@H]2C(=O)O [AMPHOTERICIN B] | 0.873 µg/mL (≈ 0.945 µM) | 0.007 µg/mL (≈ 0.00758 µM) | 2.147 µg/mL (≈ 2.32 µM) | 0.03 µg/mL (≈ 0.0325 µM) | – |
| CCCN(CCOc1c(Cl)cc(Cl)cc1Cl)C(=O)n1ccnc1 [PROCHLORAZ] | 0.72 µg/mL (≈ 1.91 µM) | 0.011 µg/mL (≈ 0.0292 µM) | 0.087 µg/mL (≈ 0.231 µM) | 0.004 µg/mL (≈ 0.0106 µM) | fold change (FC) [23]: 8; fold change (FC) [24]: 2.75 |
